Assay results: ChEMBL document CHEMBL3045005, “Synthesis and biological evaluation of new analogues of the active fungal metabolites N-(2-methyl-3-oxodecanoyl)-2-pyrroline and N-(2-methyl-3-oxodec-8-enoyl)-2-pyrroline (II)” (2000)
Activity calls are given as the source filed them. No cut-off for these calls is given here.

How the values were obtained:
[1] = test system: Verticillium dahliae; assay: Fungicidal activity against Verticillium dahliae CCM 269 assessed as inhibition of radial mycelial growth at 2.5 ug/mL after 6 days; assay type: functional; details: CCM 269, 144 h, read-out: GI
Outline: (§1)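 Benomyl added to PDA at 2.5 µg/mL; acetone-only PDA plates served as controls. Plates were inoculated with spores from seven-day-old PDA cultures and incubated at 28 °C for 6 days. Radial mycelial growth was measured and % inhibition was calculated relative to control plates. Three independent determinations; means ± SD; ANOVA with LSD test.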

[2] = test system: Phytophthora citrophthora; assay: Fungicidal activity against Phytophthora citrophthora assessed as inhibition of radial mycelial growth at 2.5 ug/mL after 4 days; assay type: functional; details: 96 h, read-out: GI
Outline: as §1, with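 “cultures of each fungus” for “cultures”, “4” for “6”, “against control-plate growth.” for “relative to control plates.”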

[3] = test system: Trichothecium roseum; assay: Fungicidal activity against Trichothecium roseum CECT 2410 assessed as inhibition of radial mycelial growth at 2.5 ug/mL after 4 days; assay type: functional; details: CECT 2410, 96 h, read-out: GI
Outline: as §1, with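 “cultures of each fungus” for “cultures”, “4” for “6”, “against control-plate growth.” for “relative to control plates.”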

[4] = test system: Fusarium oxysporum f. sp. gladioli; assay: Fungicidal activity against Fusarium oxysporum f. sp. gladioli CCM 233 assessed as inhibition of radial mycelial growth at 2.5 ug/mL after 4 days; assay type: functional; details: CCM 233, 96 h, read-out: GI
Outline: as §1, with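 “cultures of each fungus” for “cultures”, “4” for “6”, “against control-plate growth.” for “relative to control plates.”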

[5] = test system: Geotrichum candidum; assay: Fungicidal activity against Galactomyces geotrichum CCM 245 assessed as inhibition of radial mycelial growth at 2.5 ug/mL after 4 days; assay type: functional; details: CCM 245, 96 h, read-out: GI
Outline: as §1, with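 “cultures of each fungus” for “cultures”, “4” for “6”, “against control-plate growth.” for “relative to control plates.”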

[6] = test system: Aspergillus parasiticus; assay: Fungicidal activity against Aspergillus parasiticus CECT 2681 assessed as inhibition of radial mycelial growth at 2.5 ug/mL after 4 days; assay type: functional; details: CECT 2681, 96 h, read-out: GI
Outline: as §1, with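 “cultures of each fungus” for “cultures”, “4” for “6”, “against control-plate growth.” for “relative to control plates.”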

[7] = test system: Fusarium culmorum; assay: Fungicidal activity against Fusarium culmorum CCM 172 assessed as inhibition of radial mycelial growth at 2.5 ug/mL after 4 days; assay type: functional; details: CCM 172, 96 h, read-out: GI
Outline: as §1, with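 “cultures of each fungus” for “cultures”, “4” for “6”, “against control-plate growth.” for “relative to control plates.”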

[8] = test system: Trichoderma viride; assay: Fungicidal activity against Hypocrea rufa CECT 2423 assessed as inhibition of radial mycelial growth at 2.5 ug/mL after 4 days; assay type: functional; details: CECT 2423, 96 h, read-out: GI
Outline: as §1, with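 “cultures of each fungus” for “cultures”, “4” for “6”, “against control-plate growth.” for “relative to control plates.”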

[9] = test system: Colletotrichum coccodes; assay: Fungicidal activity against Colletotrichum coccodes CCM 327 assessed as inhibition of radial mycelial growth at 2.5 ug/mL after 4 days; assay type: functional; details: CCM 327, 96 h, read-out: GI
Outline: as §1, with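 “cultures of each fungus” for “cultures”, “4” for “6”, “against control-plate growth.” for “relative to control plates.”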

[10] = test system: Fusarium oxysporum f. sp. niveum; assay: Fungicidal activity against Fusarium oxysporum f. sp. niveum CCM 259 assessed as inhibition of radial mycelial growth at 2.5 ug/mL after 4 days; assay type: functional; details: CCM 259, 96 h, read-out: GI
Outline: as §1, with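 “cultures of each fungus” for “cultures”, “4” for “6”, “against control-plate growth.” for “relative to control plates.”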

[11] = test system: Colletotrichum gloeosporioides; assay: Fungicidal activity against Colletotrichum gloeosporioides CECT 2859 assessed as inhibition of radial mycelial growth at 2.5 ug/mL after 4 days; assay type: functional; details: CECT 2859, 96 h, read-out: GI
Outline: as §1, with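 “cultures of each fungus” for “cultures”, “4” for “6”, “against control-plate growth.” for “relative to control plates.”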

[12] = test system: Penicillium italicum; assay: Fungicidal activity against Penicillium italicum CECT 2294 assessed as inhibition of radial mycelial growth at 2.5 ug/mL after 4 days; assay type: functional; details: CECT 2294, 96 h, read-out: GI
Outline: as §1, with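 “cultures of each fungus” for “cultures”, “4” for “6”, “against control-plate growth.” for “relative to control plates.”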

[13] = test system: Alternaria alternata; assay: Fungicidal activity against Alternaria tenuis CECT 2662 assessed as inhibition of radial mycelial growth at 2.5 ug/mL after 4 days; assay type: functional; details: CECT 2662, 96 h, read-out: GI
Outline: as §1, with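 “cultures of each fungus” for “cultures”, “4” for “6”, “against control-plate growth.” for “relative to control plates.”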

[14] = test system: Oncopeltus fasciatus; assay: Insecticidal activity against Oncopeltus fasciatus third-instar nymphs reared on diet based on sunflower seeds assessed as insect mortality at 5 to 10 ug/cm2 relative to untreated control; assay type: functional, organism-based
[15] = test system: Fusarium culmorum; assay: Fungicidal activity against Fusarium culmorum CCM 172 assessed as inhibition of radial mycelial growth at 100 ug/mL after 4 days; assay type: functional; details: CCM 172, 96 h, read-out: GI
Outline: (§2)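 Compounds in acetone incorporated into PDA at 100 µg/mL. Acetone-only plates were the negative control, and benomyl at 2.5 µg/mL was the positive control. Plates were inoculated with spores from 7-day-old PDA cultures and incubated at 28 °C for 4 days (6 days for R. necatrix and V. dahliae). Radial mycelial growth was measured and % inhibition calculated against the control. Triplicate determinations, mean ± SD, ANOVA/LSD.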

[16] = test system: Fusarium oxysporum f. sp. niveum; assay: Fungicidal activity against Fusarium oxysporum f. sp. niveum CCM 259 assessed as inhibition of radial mycelial growth at 100 ug/mL after 4 days; assay type: functional; details: CCM 259, 96 h, read-out: GI; outline: as §2
[17] = test system: Colletotrichum coccodes; assay: Fungicidal activity against Colletotrichum coccodes CCM 327 assessed as inhibition of radial mycelial growth at 100 ug/mL after 4 days; assay type: functional; details: CCM 327, 96 h, read-out: GI; outline: as §2
[18] = test system: Geotrichum candidum; assay: Fungicidal activity against Galactomyces geotrichum CCM 245 assessed as inhibition of radial mycelial growth at 100 ug/mL after 4 days; assay type: functional; details: CCM 245, 96 h, read-out: GI; outline: as §2
[19] = test system: Colletotrichum gloeosporioides; assay: Fungicidal activity against Colletotrichum gloeosporioides CECT 2859 assessed as inhibition of radial mycelial growth at 100 ug/mL after 4 days; assay type: functional; details: CECT 2859, 96 h, read-out: GI; outline: as §2
[20] = test system: Trichoderma viride; assay: Fungicidal activity against Hypocrea rufa CECT 2423 assessed as inhibition of radial mycelial growth at 100 ug/mL after 4 days; assay type: functional; details: CECT 2423, 96 h, read-out: GI; outline: as §2
[21] = test system: Trichothecium roseum; assay: Fungicidal activity against Trichothecium roseum CECT 2410 assessed as inhibition of radial mycelial growth at 100 ug/mL after 4 days; assay type: functional; details: CECT 2410, 96 h, read-out: GI; outline: as §2
[22] = test system: Penicillium italicum; assay: Fungicidal activity against Penicillium italicum CECT 2294 assessed as inhibition of radial mycelial growth at 100 ug/mL after 4 days; assay type: functional; details: CECT 2294, 96 h, read-out: GI; outline: as §2
[23] = test system: Verticillium dahliae; assay: Fungicidal activity against Verticillium dahliae CCM 269 assessed as inhibition of radial mycelial growth at 100 ug/mL after 6 days; assay type: functional; details: CCM 269, 144 h, read-out: GI; outline: as §2
[24] = test system: Aspergillus parasiticus; assay: Fungicidal activity against Aspergillus parasiticus CECT 2681 assessed as inhibition of radial mycelial growth at 100 ug/mL after 4 days; assay type: functional; details: CECT 2681, 96 h, read-out: GI; outline: as §2
[25] = test system: Fusarium oxysporum f. sp. gladioli; assay: Fungicidal activity against Fusarium oxysporum f. sp. gladioli CCM 233 assessed as inhibition of radial mycelial growth at 100 ug/mL after 4 days; assay type: functional; details: CCM 233, 96 h, read-out: GI; outline: as §2
[26] = test system: Alternaria alternata; assay: Fungicidal activity against Alternaria tenuis CECT 2662 assessed as inhibition of radial mycelial growth at 100 ug/mL after 4 days; assay type: functional; details: CECT 2662, 96 h, read-out: GI; outline: as §2
[27] = test system: Oncopeltus fasciatus; assay: Insecticidal activity against Oncopeltus fasciatus third-instar nymphs reared on diet based on sunflower seeds assessed as insect mortality at 5 ug/cm2 relative to untreated control; assay type: functional
[28] = test system: Oncopeltus fasciatus; assay: Insecticidal activity against Oncopeltus fasciatus third-instar nymphs reared on diet based on sunflower seeds assessed as insect mortality at 7.5 ug/cm2 relative to untreated control; assay type: functional
[29] = test system: Oncopeltus fasciatus; assay: Insecticidal activity against Oncopeltus fasciatus third-instar nymphs reared on diet based on sunflower seeds assessed as insect mortality at 10 ug/cm2 relative to untreated control; assay type: functional

Compound | Activity [14] | inhibition of growth at 100 µg/mL [15] [%] | inhibition of growth at 100 µg/mL [16] [%] | inhibition of growth at 100 µg/mL [17] [%] | inhibition of growth at 100 µg/mL [18] [%] | inhibition of growth at 100 µg/mL [19] [%] | inhibition of growth at 100 µg/mL [20] [%] | inhibition of growth at 100 µg/mL [21] [%] | inhibition of growth at 100 µg/mL [22] [%] | inhibition of growth at 100 µg/mL [23] [%] | inhibition of growth at 100 µg/mL [24] [%] | inhibition of growth at 100 µg/mL [25] [%] | inhibition of growth at 100 µg/mL [26] [%] | also measured
CCCCNC(=O)n1c(NC(=O)OC)nc2ccccc21 [BENOMYL] | – | – | – | – | – | – | – | – | – | – | – | – | – | inhibition of growth at 2.5 µg/mL [1]: 100%; inhibition of growth at 2.5 µg/mL [2]: 100%; inhibition of growth at 2.5 µg/mL [3]: 100%; inhibition of growth at 2.5 µg/mL [4]: 11.1%; inhibition of growth at 2.5 µg/mL [5]: 0%; inhibition of growth at 2.5 µg/mL [6]: 100%; inhibition of growth at 2.5 µg/mL [7]: 87%; inhibition of growth at 2.5 µg/mL [8]: 100%; inhibition of growth at 2.5 µg/mL [9]: 100%; inhibition of growth at 2.5 µg/mL [10]: 100%; inhibition of growth at 2.5 µg/mL [11]: 100%; inhibition of growth at 2.5 µg/mL [12]: 100%; inhibition of growth at 2.5 µg/mL [13]: 0%
CC1=C(C2CC2)OC2CCCN2C1=O (stereo not drawn) | inactive | 38.9 | 26.2 | 37.8 | 0 | 11.8 | 0 | 0 | 23.6 | 65.4 | 11.3 | 24.1 | 23.9 | –
CCCCCCCC(=O)C(C)C(=O)N1CCCC1=O (stereo not drawn) | inactive | 18.1 | 21 | 52 | 24.4 | 35.6 | 21.1 | 49.5 | 8.6 | 56.2 | 31.7 | 26.8 | 47.5 | –
CCCCCCCC(O)C(C)C(=O)N1CCCC1=O (stereo not drawn) | inactive | 24.3 | 33.3 | 69 | 0 | 36.6 | 38 | 19.6 | 33.3 | 45.9 | 31.5 | 36.5 | 38.1 | –
CC(C(=O)C(C)c1cccc(Oc2ccccc2)c1)C(=O)N1CCCC1 (stereo not drawn) | inactive | 23.5 | 17.4 | 37.6 | 12.3 | 41.4 | 30.7 | 46.6 | 22.2 | 19 | 27.9 | 23.1 | 39.5 | –
CCCCCCCC(=O)CC(=O)N1CCCC1=O | inactive | 8.2 | 27.6 | 48.3 | 0 | 34.5 | 22 | 0 | 26.4 | 49.8 | 21.3 | 35.5 | 30.2 | –
CCCCCCCC(=O)N1CC=CC1 | – | 24.5 | 30.5 | 76.7 | 0 | 35.4 | 38 | 34.3 | 31.2 | 39.6 | 19.3 | 38.5 | 51.4 | mortality at 5 µg/cm2 [27]: 20%; mortality at 7.5 µg/cm2 [28]: 100%
CC(C(=O)C(C)(C)C(=O)N1CCCC1)c1cccc(Oc2ccccc2)c1 (stereo not drawn) | inactive | 16.3 | 36.9 | 55.7 | 11.7 | 62.2 | 38.7 | 53.2 | 17.8 | 22.7 | 37.9 | 34.8 | 55.2 | –
CCCCCCCC(=C1C(=O)OC(C)(C)OC1=O)N1CC=CC1 | – | 39.7 | 28 | 18.8 | 23.9 | 29.9 | 54 | 38.6 | 29.9 | 13.9 | 39.3 | 26 | 21.1 | mortality at 10 µg/cm2 [29]: 40%
